Experimental data collected from several papers.
Each line is one published result; the experiments were not run side by side.

SMILES	target or system	assay	conditions	quantity	value
c1ccc(Oc2ccc(Nc3c4c(nc5ccccc35)CCC4)cc2)cc1	Leishmania donovani	parasite growth	40 µM, intracellular, amastigote	inhibition	96%
O=c1cc(CSc2ccc(N=Cc3ccc(O)cc3)cc2)occ1O	–	ABTS scavenging, absorbance	–	IC50	20.3 µM
N.N.[Cl][Pt][Cl]	WSU-NHL	cell growth or viability, ATP luminescence	10 µM, 72 h	inhibition	100%
CC(C)(C)c1cccc(C=Nc2ccc(SCc3cc(=O)c(O)co3)cc2)c1	–	ABTS scavenging, absorbance	–	IC50	15 µM
CC(C)C[C@H](NC(=O)[C@H](CCCCN)NC(=O)[C@H](Cc1c[nH]c2ccccc12)NC(=O)[C@H](CCCCN)NC(=O)[C@H](CCCCN)NC(=O)[C@H](CC(C)C)NC(=O)[C@H](Cc1ccccc1)NC(=O)[C@H](CCCCN)NC(=O)[C@H](CCC(=O)O)NC(=O)[C@H](CC(C)C)NC(=O)[C@H](CC(C)C)NC(=O)[C@H](CCCCN)NC(=O)[C@@H](N)CCCNC(=N)N)C(N)=O	A549	cell growth or viability, MTT	24 h	IC50	76 µM
COc1ccccc1C=Nc1ccc(SCc2cc(=O)c(O)co2)cc1	–	ABTS scavenging, absorbance	–	IC50	21.4 µM
N.N.[Cl][Pt][Cl]	A549	cell growth or viability, MTT	48 h	IC50	5.55 µM
Cc1cc(=O)oc2cc(OCCCC[Se]C#N)ccc12	A549	cell growth or viability, SRB	–	GI50	0.78 µM
CCOc1ccc(Nc2c3c(nc4ccccc24)CCC3)cc1	Leishmania donovani	parasite growth	33.33 µM, promastigote	inhibition	81%
O=C(Nc1ccc(Cl)cc1)Nc1cccc(-c2cn(Cc3ccc(Br)cc3)nn2)c1	A549	cell growth or viability, CCK-8	20 µM, 72 h	viability	108%
O=c1cc(CSc2ccc(N=Cc3ccccc3[N+](=O)[O-])cc2)occ1O	–	ABTS scavenging, absorbance	–	IC50	42.6 µM
CC[C@H](C)[C@H](NC(=O)[C@H](CCCNC(=N)N)NC(=O)[C@H](CC(C)C)NC(=O)[C@@H](N)CCCNC(=N)N)C(=O)N[C@@H](CCC(N)=O)C(=O)N[C@@H](CCCNC(=N)N)C(=O)N[C@@H](CCCNC(=N)N)C(=O)N[C@@H](CCCNC(=N)N)C(=O)N[C@@H](Cc1ccccc1)C(=O)N[C@@H](CCCNC(=N)N)C(=O)N[C@@H](CCCCN)C(=O)N[C@@H](CCCCN)C(=O)NCC(N)=O	A549	cell growth or viability, MTT	24 h	IC50	> 500 µM
N#C[Se]Cc1cc(=O)oc2cc(O)ccc12	A549	cell growth or viability, SRB	–	GI50	28 µM
